Screening data as filed in PubChem.
APP 5UTR inh: APP translation inhibition. 190,000 compounds, 0.82% hits. SH-SY5Y APP 5'UTR-luciferase reporter, luminescence. inhibition, % at 2 µM;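 active = inhibition above a set limit, derived from the sample mean plus 3 SD, cut at about 45% in these data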
Lipid droplet: modulators of hepatic lipid droplet formation; AML12 mouse hepatocytes, oleate lipid droplets, BODIPY imaging; inhibition, % at 6.5 µM; 240,000 compounds, 0.4% hits;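 active = lipid droplet intensity inhibited by at least 50%, with more than 500 cells counted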
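Assay system: AML12 hepatocytes (mouse) / Also added: 100 µM oleic acid challenge / Times: overnight treatment with compound plus oleate / Detection: high-content imaging of BODIPY-stained droplets and DAPI nuclei / Evaluation: % inhibition of lipid droplet signal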
Jurkat NFkB inh: inhibitors of the PMA/ionomycin-induced NF-kB reporter in Jurkat cells. AID 435003. PMA/ionomycin-induced NF-kB luciferase reporter, luminescence. 330,000 compounds, 0.53% hits. inhibition, % at 4 µM; in the data active = inhibition above about 50%
697 NFkB inh: inhibitors of the PMA/ionomycin-induced NF-kB reporter in 697 B cells; 330,000 compounds, 0.33% hits; AID 435022; inhibition, % at 4 µM; 697 B-cell NF-kB luciferase reporter, 16 h; in the data active = inhibition above about 35%
H9c2 TAG inh: inhibitors of triacylglycerol accumulation. inhibition, % at 12.5 µM. 230,000 compounds, 0.66% hits. H9c2 cells, Nile Red lipid (TAG) fluorescence; cells loaded with 200 µM oleic acid. AID 651582;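 active = pattern-corrected inhibition of lipid staining of at least 50% with the nuclear-stain viability signal not falling by more than 50%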;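 also: 0% = DMSO wells and 100% = triacsin C control wells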
aSyn UTR inh: MLPCN primary screen, SNCA 5' untranslated region. 300,000 compounds, 0.82% hits. inhibition, % (tested at 7.5 µM). alpha-synuclein 5'UTR reporter, inhibitor activity. AID 1813; in the data active = inhibition above about 60%;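 also: H4 neuroglioblastoma cells stably carrying SNCA 5'UTR luciferase fusion; 0% = DMSO wells and 100% = positive control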
Jurkat NFkB conf: lowers PMA/ionomycin-induced NF-kB signal in Jurkat cells | shares compounds with Jurkat NFkB inh | 2,700 compounds, 27% hits | Jurkat NF-kB luciferase, 16 h | inhibition, % at 4 µM;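 active = inhibition reaching about 45% at 4 µM in either replicate, limit read from the data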;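 also: plate controls were PMA/ionomycin stimulated DMSO wells for no effect and unstimulated DMSO wells for full effect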
The depositor's hits bear a star. In the library only some 1.9% were active in any assay of this set; here they are far more common.

What do the screens show for `COc1cc(C(=O)N2CCN(c3ccc(C)cc3C)CC2)cc(OC)c1OC`?
APP 5UTR inh: 76*; Lipid droplet: 16; Jurkat NFkB inh: 63*; 697 NFkB inh: -93; H9c2 TAG inh: 37; aSyn UTR inh: 28; Jurkat NFkB conf: 21

Results for COc1ccc(CCn2c(Br)nc3c2c(=O)[nH]c(=O)n3C)cc1 ?
APP 5UTR inh: -17; Jurkat NFkB inh: 57*; 697 NFkB inh: -16; aSyn UTR inh: -5; Jurkat NFkB conf: 25

Results for Cc1cccc(Oc2ccc(NC(=O)c3ccccc3C(=O)O)cc2)c1C ?
APP 5UTR inh: -6; Lipid droplet: -4; Jurkat NFkB inh: 16; 697 NFkB inh: 10; H9c2 TAG inh: 0; aSyn UTR inh: -10

Results for Cc1ccc(S(=O)(=O)Nc2ccc(-n3c(C)nc4ccccc4c3=O)cc2)cc1 ?
Jurkat NFkB inh: -6; 697 NFkB inh: -17; H9c2 TAG inh: -4; aSyn UTR inh: 4

Results for COc1ccc(C(=O)Nc2ccccc2C(=O)N/N=C/c2ccccn2)cc1OC ?
Lipid droplet: 0; Jurkat NFkB inh: 56*; 697 NFkB inh: -67; H9c2 TAG inh: 41; aSyn UTR inh: 31; Jurkat NFkB conf: -21

How did Nc1cccc2nc3ccccc3cc12 do in these assays?
Lipid droplet: -45; Jurkat NFkB inh: 62*; 697 NFkB inh: 24; H9c2 TAG inh: 123; aSyn UTR inh: 101*; Jurkat NFkB conf: -4

What do the screens show for `O=c1oc(-c2cccs2)nc2sc3c(c12)CCCC3`?
APP 5UTR inh: -38; Lipid droplet: -7; Jurkat NFkB inh: 4; 697 NFkB inh: -32; aSyn UTR inh: -40

Results for COc1ccc(CNC(=O)c2ccc(S(=O)(=O)NCc3ccco3)cc2)cc1 ?
Jurkat NFkB inh: 11; 697 NFkB inh: -4; H9c2 TAG inh: -12

Results for CN(C)c1ccc(C(=O)OCC(=O)c2cccs2)cc1 ?
APP 5UTR inh: -103; Lipid droplet: -1; Jurkat NFkB inh: -151; 697 NFkB inh: -80; H9c2 TAG inh: -3; aSyn UTR inh: -33; Jurkat NFkB conf: -87

Results for CC1CCCN(c2ncnc3c2cnn3-c2ccc(Cl)cc2)C1 (stereo unspecified) ?
Lipid droplet: -13; Jurkat NFkB inh: 60*; 697 NFkB inh: -8; H9c2 TAG inh: -20; aSyn UTR inh: 98*; Jurkat NFkB conf: 87*

What do the screens show for `COc1ccc(CCNc2cc(N3CCN(C(=O)c4ccc(C)cc4)CC3)ccc2[N+](=O)[O-])cc1OC`?
APP 5UTR inh: -7; Lipid droplet: 13; Jurkat NFkB inh: 75*; 697 NFkB inh: 7; aSyn UTR inh: 2; Jurkat NFkB conf: 67*

Results for CCOC(=O)c1sc(N)c(C(=O)Nc2ccccc2OC)c1C ?
APP 5UTR inh: 47*; Lipid droplet: -3; Jurkat NFkB inh: 71*; 697 NFkB inh: -29; H9c2 TAG inh: -7; aSyn UTR inh: 30; Jurkat NFkB conf: 18

How did CCOC(=O)C1=C(C)NC(C)=C(C(=O)OCC)C1c1cccc([N+](=O)[O-])c1 do in these assays?
H9c2 TAG inh: 11

Results for O=C(CSc1nnc(Cc2ccccc2)c(=O)[nH]1)Nc1ccccc1 ?
Jurkat NFkB inh: 1; 697 NFkB inh: -4; H9c2 TAG inh: -1; aSyn UTR inh: -2

What do the screens show for `COc1ccc(/C=C2/C(=O)N(c3ccccc3)N=C2C)cc1OC`?
Lipid droplet: -7; Jurkat NFkB inh: 6; 697 NFkB inh: 18; H9c2 TAG inh: 3; aSyn UTR inh: 1

How did CCOC(=O)CNC(=S)n1ncnc1N do in these assays?
APP 5UTR inh: 10; Lipid droplet: -12; Jurkat NFkB inh: -4; 697 NFkB inh: 20; H9c2 TAG inh: -6; aSyn UTR inh: 2

Results for Cn1c(=O)c2cc(NC(=O)NCc3ccccc3)ccc2n1C/C=C/c1ccccc1 ?
H9c2 TAG inh: -25

Results for COc1ccc(S(=O)(=O)N2CCCC(C(=O)N3CCN(Cc4ccccc4)CC3)C2)cc1Cl (stereo unspecified) ?
H9c2 TAG inh: 0

What do the screens show for `O=C(Nc1nc(-c2cc3ccccc3o2)cs1)c1ccc(S(=O)(=O)N2CCCC2)cc1`?
APP 5UTR inh: -14; Lipid droplet: -18; Jurkat NFkB inh: 27; 697 NFkB inh: 23; aSyn UTR inh: -68

How did CCCC(=O)Nc1cc(Cl)ccc1N1CCN(C(=O)CC)CC1 do in these assays?
APP 5UTR inh: 0; Lipid droplet: -12; Jurkat NFkB inh: 7; 697 NFkB inh: -13; aSyn UTR inh: 3

What do the screens show for `CNC[C@@H](CC1CCCCC1)NC[C@H](CC(C)C)NCCc1cccc(C(F)(F)F)c1`?
Lipid droplet: 1; Jurkat NFkB inh: 86*; 697 NFkB inh: 12; H9c2 TAG inh: 134*; aSyn UTR inh: 122*; Jurkat NFkB conf: 45

Results for CC(OC(=O)c1ccc2c(c1)OCCO2)C(=O)c1ccccc1 (stereo unspecified) ?
Jurkat NFkB inh: -152; 697 NFkB inh: -191; H9c2 TAG inh: 1; aSyn UTR inh: -133; Jurkat NFkB conf: -122

How did Cc1[nH]c2ccccc2c1/C=N/NC(=O)c1cc(-c2ccncc2)nc2ccccc12 do in these assays?
Lipid droplet: -26; Jurkat NFkB inh: 56*; 697 NFkB inh: 8; H9c2 TAG inh: 21; aSyn UTR inh: 33; Jurkat NFkB conf: 12

Results for OCCCNc1ncnc2c1cnn2-c1ccc(Cl)cc1 ?
Lipid droplet: -13; Jurkat NFkB inh: -153; 697 NFkB inh: -135; aSyn UTR inh: 32; Jurkat NFkB conf: -102

What do the screens show for `O=C(CSCC(=O)N1CCCCC1)Nc1nc(-c2cccs2)cs1`?
APP 5UTR inh: -25; Jurkat NFkB inh: -12; 697 NFkB inh: -5; H9c2 TAG inh: 26; aSyn UTR inh: -50

What do the screens show for `CCOC(=O)c1c(NC(=O)COc2ccccc2F)sc2c1CC(C)(C)NC2(C)C`?
Jurkat NFkB inh: -9; 697 NFkB inh: -11; H9c2 TAG inh: 48; aSyn UTR inh: 20

How did CCOc1ccc(N/C(N)=N/c2nc(CSc3nnc(C)s3)cc(=O)[nH]2)cc1 do in these assays?
Lipid droplet: 7; Jurkat NFkB inh: 74*; 697 NFkB inh: 1; H9c2 TAG inh: 19; aSyn UTR inh: 84*; Jurkat NFkB conf: 50*

How did COc1ccc(-c2nc(-c3cccc(C)c3)nc(N3CCN(C)CC3)c2C#N)cc1 do in these assays?
APP 5UTR inh: 10; Jurkat NFkB inh: 51*; 697 NFkB inh: 6; aSyn UTR inh: inconclusive; Jurkat NFkB conf: 9
